Results as given in ChEMBL document CHEMBL3232994, “Searching for new derivatives of neocryptolepine: synthesis, antiproliferative, antimicrobial and antifungal activities” (Eur J Med Chem, 2014).
In brackets after ≈: the same amount, converted by molar mass. Activity calls are given as the source filed them. No cut-off for these calls is given here.

How the values were obtained:
Bacillus cereus = assay: Antibacterial activity against Bacillus cereus ATCC 11778 assessed as growth inhibition after 18 hrs by two-fold serial dilution method; assay type: functional; details: ATCC 11778, 18 h
Summary of the method: (§1)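 Twofold serial agar dilution on Mueller–Hinton II agar per CLSI. Final inoculum 10⁴ CFU/mL, except Enterococcus hirae ATCC 10541 at 10⁵ CFU/mL. MIC read after 18 h at 35 °C.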

Enterococcus hirae = assay: Antibacterial activity against Enterococcus hirae ATCC 10541 assessed as growth inhibition after 18 hrs by two-fold serial dilution method; assay type: functional; details: ATCC 10541, 18 h; summary of the method: as §1
Micrococcus luteus [1] = assay: Antibacterial activity against Micrococcus luteus ATCC 10240 assessed as growth inhibition after 18 hrs by two-fold serial dilution method; assay type: functional; details: ATCC 10240, 18 h; summary of the method: as §1
Candida albicans [2] = assay: Antifungal activity against Candida albicans ATCC 10231 assessed as growth inhibition after 18 hrs by two-fold serial dilution method; assay type: functional; details: ATCC 10231, 18 h
Summary of the method: (§2)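 MIC by twofold serial dilution on RPMI agar per CLSI. Final inoculum 10⁴ CFU/mL. Plates read after 18 h at 35 °C.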

Candida albicans [3] = assay: Antifungal activity against Candida albicans SN250 assessed as growth inhibition after 18 hrs by two-fold serial dilution method; assay type: functional; details: SN250, 18 h
Candida parapsilosis = assay: Antifungal activity against Candida parapsilosis ATCC 22019 assessed as growth inhibition after 18 hrs by two-fold serial dilution method; assay type: functional; details: Lodderomyces parapsilosis, ATCC 22019, 18 h
Candida albicans [4] = assay: Antifungal activity against Candida albicans ATCC 90028 assessed as growth inhibition after 18 hrs by two-fold serial dilution method; assay type: functional; details: ATCC 90028, 18 h; summary of the method: as §2
Candida albicans [5] = assay: Antifungal activity against Candida albicans SN250 assessed as inhibition of biofilm formation < MIC after 24 hrs by XTT reduction assay; assay type: functional, organism-based
BALB/3T3 = assay: Cytotoxicity against mouse BALB/3T3 cells assessed as growth inhibition after 72 hrs by SRB assay; assay type: cell-based; details: BALB/3T3, 72 h
Summary of the method: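 Mouse fibroblasts were kept in Dulbecco medium with 10% FBS, L-glutamine and pyruvate, and seeded at 10⁴/well 24 h before dosing. Agents were given at four tenfold final levels for 72 h. Cells were TCA-fixed (50%, 4 °C, 1 h) and stained with 0.4% SRB in 1% acetic acid. Triplicate wells, 3–5 repeats. IC50 versus untreated cells.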

Staphylococcus aureus [6] = assay: Antibacterial activity against Staphylococcus aureus NCTC 4163 assessed as growth inhibition after 18 hrs by two-fold serial dilution method; assay type: functional; details: NCTC 4163, 18 h; summary of the method: as §1
Staphylococcus aureus [7] = assay: Antibacterial activity against Staphylococcus aureus ATCC 25923 assessed as growth inhibition after 18 hrs by two-fold serial dilution method; assay type: functional; details: ATCC 25923, 18 h; summary of the method: as §1
Staphylococcus aureus [8] = assay: Antibacterial activity against Staphylococcus aureus ATCC 6538 assessed as growth inhibition after 18 hrs by two-fold serial dilution method; assay type: functional; details: ATCC 6538, 18 h; summary of the method: as §1
Staphylococcus aureus [9] = assay: Antibacterial activity against Staphylococcus aureus ATCC 29213 assessed as growth inhibition after 18 hrs by two-fold serial dilution method; assay type: functional; details: ATCC 29213, 18 h; summary of the method: as §1
[10] = tested on: Staphylococcus epidermidis; assay: Antibacterial activity against Staphylococcus epidermidis ATCC 12228 assessed as growth inhibition after 18 hrs by two-fold serial dilution method; assay type: functional; details: ATCC 12228, 18 h; summary of the method: as §1
Bacillus spizizenii = assay: Antibacterial activity against Bacillus subtilis ATCC 6633 assessed as growth inhibition after 18 hrs by two-fold serial dilution method; assay type: functional; details: ATCC 6633, 18 h; summary of the method: as §1
Micrococcus luteus [11] = assay: Antibacterial activity against Micrococcus luteus ATCC 9341 assessed as growth inhibition after 18 hrs by two-fold serial dilution method; details: ATCC 9341, 18 h
Candida albicans [12] = assay: Antifungal activity against Candida albicans SN250 assessed as […] at 2.4 to 625 ug/mL after 24 hrs by XTT reduction assay; assay type: functional, organism-based
A549 = assay: Cytotoxicity against human A549 cells assessed as growth inhibition after 72 hrs by SRB assay; assay type: functional, cell-based; details: A549, 72 h
Summary of the method: (§3)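 Cells were seeded at 10⁴/well in RPMI 1640/Opti-MEM (1:1) with 5% FBS, plus 0.01 mg/mL insulin for MCF-7, 24 h before dosing. Agents in water/medium were given at four tenfold final levels for 72 h. Cells were fixed with cold 50% TCA (1 h, 4 °C), stained with 0.4% SRB, cell-free blank. Triplicate wells, 3–5 repeats. IC50 relative to untreated control.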

MCF7 = assay: Cytotoxicity against human MCF7 cells assessed as growth inhibition after 72 hrs by SRB assay; assay type: functional, cell-based; details: MCF7, 72 h; summary of the method: as §3
LoVo = assay: Cytotoxicity against human LoVo cells assessed as growth inhibition after 72 hrs by SRB assay; assay type: functional, cell-based; summary of the method: as §3
KB = assay: Cytotoxicity against human KB cells assessed as growth inhibition after 72 hrs by SRB assay; assay type: functional, cell-based; summary of the method: as §3

Row | Structure (SMILES) | MIC (Bacillus cereus) | MIC (Enterococcus hirae) | MIC (Micrococcus luteus [1]) | MIC (Candida albicans [2]) | MIC (Candida albicans [3]) | MIC (Candida parapsilosis) | MIC (Candida albicans [4]) | MIC (Staphylococcus aureus [6]) | MIC (Staphylococcus aureus [7]) | MIC (Staphylococcus aureus [8]) | MIC (Staphylococcus aureus [9]) | MIC [10] | MIC (Bacillus spizizenii) | MIC (Micrococcus luteus [11]) | inhibition (Candida albicans [12]) | also measured
1 | Cc1c2c3ccccc3nc-2n(C)c2ccccc12 | 100 µg/mL (≈ 406 µM) | 200 µg/mL (≈ 812 µM) | 50 µg/mL (≈ 203 µM) | 12.5 µg/mL (≈ 50.7 µM) | 12.5 µg/mL (≈ 50.7 µM) | 12.5 µg/mL (≈ 50.7 µM) | 12.5 µg/mL (≈ 50.7 µM) | 100 µg/mL (≈ 406 µM) | 200 µg/mL (≈ 812 µM) | 100 µg/mL (≈ 406 µM) | 100 µg/mL (≈ 406 µM) | 100 µg/mL (≈ 406 µM) | 50 µg/mL (≈ 203 µM) | 50 µg/mL (≈ 203 µM) |  | inhibition (Candida albicans [5]): Active; IC50 (BALB/3T3): 5770 nM
2 | Cc1c2c3cc(NC(=O)CNC(=O)[C@@H]4CCCN4)ccc3nc-2n(C)c2ccccc12.Cl.Cl | > 200 µg/mL | > 200 µg/mL | 50 µg/mL | 200 µg/mL | 200 µg/mL | 200 µg/mL | 200 µg/mL | > 200 µg/mL | > 200 µg/mL | > 200 µg/mL | 100 µg/mL | 100 µg/mL | 100 µg/mL | 50 µg/mL | inactive | 
3 | Cc1c2c3cc(NC(=O)[C@@H]4CCCN4)ccc3nc-2n(C)c2ccccc12.Cl.Cl | 50 µg/mL | 100 µg/mL | 6.25 µg/mL | 200 µg/mL | 200 µg/mL | 200 µg/mL | 200 µg/mL | 12.5 µg/mL | 50 µg/mL | 12.5 µg/mL | 50 µg/mL | 12.5 µg/mL | 12.5 µg/mL | 6.25 µg/mL |  | inhibition (Candida albicans [5]): Active
4 | Cc1c2c3cc(NC(=O)[C@@H](N)Cc4cnc[nH]4)ccc3nc-2n(C)c2ccccc12.Cl | > 200 µg/mL | > 200 µg/mL | > 200 µg/mL | > 200 µg/mL | 125 µg/mL | > 200 µg/mL | > 200 µg/mL | > 200 µg/mL | > 200 µg/mL | > 200 µg/mL | > 200 µg/mL | > 200 µg/mL | > 200 µg/mL | > 200 µg/mL |  | 
5 | Cc1c2c3cc(NC(=O)CNC(=O)CN)ccc3nc-2n(C)c2ccccc12.Cl.Cl | > 200 µg/mL | > 200 µg/mL | 200 µg/mL | 200 µg/mL | 200 µg/mL | 200 µg/mL | 200 µg/mL | > 200 µg/mL | > 200 µg/mL | > 200 µg/mL | > 200 µg/mL | > 200 µg/mL | 100 µg/mL | 200 µg/mL | inactive | 
6 | Cc1c2c3ccccc3nc-2n(C)c2ccc(NC(=O)CNC(=O)CN)cc12.Cl | > 200 µg/mL | > 200 µg/mL | > 200 µg/mL | > 200 µg/mL | > 500 µg/mL | > 200 µg/mL | > 200 µg/mL | > 200 µg/mL | > 200 µg/mL | > 200 µg/mL | > 200 µg/mL | > 200 µg/mL | > 200 µg/mL | > 200 µg/mL | inactive | IC50 (BALB/3T3): 2110 nM; IC50 (A549): 1440 nM; IC50 (MCF7): 4110 nM; IC50 (LoVo): 1170 nM; IC50 (KB): 1540 nM
7 | Cc1c2c3cc(NC(=O)CN)ccc3nc-2n(C)c2ccccc12.Cl.Cl | 50 µg/mL | 100 µg/mL | 6.25 µg/mL | 25 µg/mL | 15.6 µg/mL | 25 µg/mL | 50 µg/mL | 50 µg/mL | 50 µg/mL | 50 µg/mL | 100 µg/mL | 25 µg/mL | 12.5 µg/mL | 6.25 µg/mL |  | inhibition (Candida albicans [5]): Active
8 | OC(Cn1cncn1)(Cn1cncn1)c1ccc(F)cc1F [FLUCONAZOLE] |  |  |  | 1 µg/mL (≈ 3.27 µM) |  | 2 µg/mL (≈ 6.53 µM) | 1 µg/mL (≈ 3.27 µM) |  |  |  |  |  |  |  |  | 
9 | Cc1c2c3ccccc3nc-2n(C)c2ccc(NC(=O)[C@@H](N)Cc3cnc[nH]3)cc12.Cl | > 200 µg/mL | > 200 µg/mL | > 200 µg/mL | > 200 µg/mL | 250 µg/mL | > 200 µg/mL | > 200 µg/mL | > 200 µg/mL | > 200 µg/mL | > 200 µg/mL | > 200 µg/mL | > 200 µg/mL | > 200 µg/mL | > 200 µg/mL | inactive | IC50 (KB): 3880 nM
10 | O=C(O)c1cn(C2CC2)c2cc(N3CCNCC3)c(F)cc2c1=O [CIPROFLOXACIN] | 1 µg/mL (≈ 3.02 µM) | 4 µg/mL (≈ 12.1 µM) | 1 µg/mL (≈ 3.02 µM) |  |  |  |  | 0.25 µg/mL (≈ 0.754 µM) | 0.5 µg/mL (≈ 1.51 µM) | 0.25 µg/mL (≈ 0.754 µM) | 0.5 µg/mL (≈ 1.51 µM) | 0.25 µg/mL (≈ 0.754 µM) | < 0.125 µg/mL | 2 µg/mL (≈ 6.04 µM) |  | 
11 | Cc1c2c3ccccc3nc-2n(C)c2ccc(NC(=O)[C@@H]3CCCN3)cc12.Cl | 25 µg/mL | 100 µg/mL | 6.25 µg/mL | 100 µg/mL | 31.2 µg/mL | 50 µg/mL | 50 µg/mL | 12.5 µg/mL | 50 µg/mL | 12.5 µg/mL | 50 µg/mL | 12.5 µg/mL | 6.25 µg/mL | 6.25 µg/mL |  | IC50 (BALB/3T3): 540 nM; IC50 (A549): 120 nM; IC50 (MCF7): 620 nM; IC50 (LoVo): 70 nM; IC50 (KB): 470 nM
